One assay deals with T1, Monoglyceride lipase (Homo sapiens, UniProt Q99685).
T1 sequence (Q99685 whole entry): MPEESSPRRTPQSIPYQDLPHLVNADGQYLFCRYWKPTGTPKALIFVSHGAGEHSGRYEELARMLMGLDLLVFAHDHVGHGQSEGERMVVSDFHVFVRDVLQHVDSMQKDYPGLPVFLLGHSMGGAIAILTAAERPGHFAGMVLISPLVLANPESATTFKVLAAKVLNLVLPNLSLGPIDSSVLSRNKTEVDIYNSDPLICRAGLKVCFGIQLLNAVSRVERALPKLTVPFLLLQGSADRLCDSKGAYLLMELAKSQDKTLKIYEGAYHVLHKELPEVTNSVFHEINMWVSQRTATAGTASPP
Put plainly: Inhibition of human MGL activity using [3H]2-oleoylglycerol substrate by liquid scintillation counting. The method, boiled down: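 Recombinant human MGL was used, and inhibition was expressed as pIC50.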

The target of assay [1] is T2, Monoglyceride lipase (Homo sapiens) (UniProt Q99685).
T2 sequence (whole entry): T1 sequence (Q99685 whole entry)
Put plainly: Inhibition of human MGL activity using [3H]2-oleoylglycerol substrate at 10 uM by liquid scintillation counting. The method, boiled down: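 Single-point screen on recombinant human MGL at 10 μM, with a parallel screen at 100 μM.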

Assay [2] addresses T3, Fatty-acid amide hydrolase 1 (Homo sapiens, UniProt O00519).
T3 sequence (O00519 whole entry): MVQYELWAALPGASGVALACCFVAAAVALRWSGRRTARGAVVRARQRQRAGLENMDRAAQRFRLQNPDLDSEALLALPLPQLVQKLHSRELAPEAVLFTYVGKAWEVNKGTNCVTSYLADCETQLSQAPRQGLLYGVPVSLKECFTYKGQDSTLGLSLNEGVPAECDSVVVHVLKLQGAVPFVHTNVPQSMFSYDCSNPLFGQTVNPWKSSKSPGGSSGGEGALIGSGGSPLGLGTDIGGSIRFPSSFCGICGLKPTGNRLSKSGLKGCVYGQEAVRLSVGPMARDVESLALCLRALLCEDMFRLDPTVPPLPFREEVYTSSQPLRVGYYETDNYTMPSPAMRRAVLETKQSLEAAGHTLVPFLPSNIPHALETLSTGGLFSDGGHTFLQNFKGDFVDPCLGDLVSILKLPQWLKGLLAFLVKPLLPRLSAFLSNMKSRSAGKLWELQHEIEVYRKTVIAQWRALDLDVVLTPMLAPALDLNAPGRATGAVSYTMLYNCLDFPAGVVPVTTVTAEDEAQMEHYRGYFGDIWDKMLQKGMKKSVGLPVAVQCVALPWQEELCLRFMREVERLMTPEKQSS
Put plainly: Inhibition of human recombinant FAAH-maltose binding protein.

The species entered for a further assay is Homo sapiens. Put plainly: Selectivity ratio for human MGL activity to human recombinant FAAH.

What is called IC50 is the concentration at which inhibition is half-maximal. What is called inhibition is how much of the control response was suppressed.

As for `CCN(CC)SSN(CC)CC`, the IC50 against Monoglyceride lipase was 7.94 µM; in assay [2], more than 1000 µM. The inhibition in assay [1] was more than 50%.
For `CCN(CC)C(=S)SCSC(=S)N(CC)CC`, in that order: 20.9 µM, more than 1000 µM and more than 50%.
For `CN(C)C(=S)SC(=S)N1CCOCC1`, in that order: 6.46 µM, more than 1000 µM and more than 50%.
For `CCN(CC)C(=S)CSC(=S)N(CC)CC` [(DIETHYLTHIOCARBAMOYL)METHYLENE DIETHYLCARBAMODITHIOATE], in that order: 19.1 µM, more than 1000 µM and more than 50%.
Consider `C1CN(SSN2CCOCC2)CCO1` [DITHIODIMORPHOLINE], for which the IC50 against Monoglyceride lipase was 11.2 µM; in assay [2] it was more than 1000 µM. The inhibition in assay [1] was more than 50%.
For `CN(C(=S)SSC(=S)N(C)C1CCCCC1)C1CCCCC1`, in that order: 0.141 µM, 4.79 µM and more than 50%.
For `CN(C(=S)SSC(=S)N(C)c1ccccc1)c1ccccc1`, in that order: 0.741 µM, 33.9 µM and more than 50%.
For `S=C(SSC(=S)N1CCCc2ccccc21)N1CCCc2ccccc21`, in that order: 0.741 µM, more than 1000 µM and more than 50%.
Turning to `CN(Cc1ccccc1)C(=S)SSC(=S)N(C)Cc1ccccc1`, the values for the IC50 (against Monoglyceride lipase; in assay [2]) were 0.437 µM and more than 1000 µM, respectively. In addition, the inhibition in assay [1] was more than 50%.
For `S=C(SSC(=S)N1CCN(c2ccccc2)CC1)N1CCN(c2ccccc2)CC1`, in that order: 0.49 µM, 135 µM and more than 50%.
In the case of `CN(C)C(=O)n1nnnc1Cc1ccc(-c2ccccc2)cc1`, the IC50 against Monoglyceride lipase was 0.055 µM.
Turning to `CC1CCN(C(=S)SSC(=S)N2CCC(C)CC2)CC1`, the IC50 against Monoglyceride lipase is 0.269 µM; in assay [2], more than 1000 µM. In addition, the inhibition in assay [1] was more than 50%.
For `CN1CCN(C(=S)SCSC(=S)N2CCN(C)CC2)CC1`, in that order: 95.5 µM, more than 1000 µM and more than 50%.
For `S=C(SSC(=S)N1CCSCC1)N1CCSCC1`, in that order: 0.316 µM, 25.1 µM and more than 50%.
For `S=C(SSC(=S)N1CCCCC1)N1CCCCC1` [BIS(PIPERIDINYLTHIOCARBONYL)DISULFIDE], in that order: 0.316 µM, more than 1000 µM and more than 50%.
As for `S=C(SSC(=S)N1CCC(Cc2ccccc2)CC1)N1CCC(Cc2ccccc2)CC1`, the results for the IC50 (against Monoglyceride lipase; in assay [2]) were 6.92 µM and more than 1000 µM, respectively. Besides, the inhibition in assay [1] is more than 50%.
For `C1CCN(SSN2CCCCC2)CC1`, the figures for the IC50 (on Monoglyceride lipase; in assay [2]) were 9.55 µM and more than 1000 µM, respectively. Further, the inhibition in assay [1] was more than 50%.
For `S=C(SSC(=S)N1CCN(C2CCCCC2)CC1)N1CCN(C2CCCCC2)CC1`, in that order: 0.166 µM, more than 1000 µM and more than 50%.
For `S=C(SSC(=S)N1CCCC1)N1CCCC1` [BIS(PYRROLIDINYLTHIOCARBONYL)DISULFIDE], in that order: 0.912 µM, more than 1000 µM and more than 50%.
For the compound `COc1nn(-c2ccc(NC(=O)OCc3ccccc3)c(C)c2)c(=O)o1`, the Selectivity ratio in the assay listed under Homo sapiens was found to be 3. Further, the results for the IC50 (against Monoglyceride lipase; in assay [2]) were 0.0204 µM and 0.0776 µM, respectively.
Turning to `CC1CCCC(C)N1C(=S)SSC(=S)N1C(C)CCCC1C` (stereo not drawn), the figures for the IC50 (against Monoglyceride lipase; in assay [2]) were 0.479 µM and more than 1000 µM, respectively. The compound further gave an inhibition in assay [1] of more than 50%.
For `S=C(SSC(=S)N1CCOCC1)N1CCOCC1`, in that order: 0.219 µM, 79.4 µM and more than 50%.
For `S=C(CSC(=S)N1CCOCC1)N1CCOCC1`, in that order: 15.5 µM, more than 1000 µM and more than 50%.
For `CN(C)C(=S)SC(=S)N(C)C` [BIS(DIMETHYLAMINETHIOCARBONYL)MONOSULFIDE], in that order: 12.3 µM, more than 1000 µM and more than 50%.
Regarding `O=C(Nc1cccc(-c2ccccc2)c1)OC1CCCCC1`, in the assay listed under Homo sapiens, the Selectivity ratio was 0.57. Moreover, the values for the IC50 (at Monoglyceride lipase; in assay [2]) were 10 µM and 5.75 µM, respectively.
`CSC(=S)N1CCOCC1`: the IC50 (against Monoglyceride lipase; in assay [2]) was more than 1000 µM throughout. The same compound displayed an inhibition in assay [1] of more than 50%.
For the compound `CCCCCCCCCCCCCCCCN(CC)C(=S)SSC(=S)N(CC)CCCCCCCCCCCCCC`, the IC50 is 10.5 µM against Monoglyceride lipase and more than 1000 µM in assay [2]. Moreover, the inhibition in assay [1] is more than 50%.
In the case of `CCN(CC)C(=S)SC` [METHYLDIETHYL CARBAMODITHIOATE], the IC50 (on Monoglyceride lipase; in assay [2]) was more than 1000 µM each time.
On to `S=C(SSC(=S)N1CCN(Cc2ccccc2)CC1)N1CCN(Cc2ccccc2)CC1`, for which the results for the IC50 (at Monoglyceride lipase; in assay [2]) were 5.01 µM and 170 µM, respectively. This compound yielded an inhibition in assay [1] of more than 50%.
For `O=C(CSC(=S)N1CCOCC1)N1CCOCC1`, in that order: 219 µM, more than 1000 µM and more than 50%.
For `S=C(SSC(=S)N(Cc1ccccc1)Cc1ccccc1)N(Cc1ccccc1)Cc1ccccc1` [BIS(DIBENZYLAMINETHIOCARBONYL)DISULFIDE], in that order: 9.55 µM, more than 1000 µM and more than 50%.
For `CCN(Cc1ccccc1)C(=S)SSC(=S)N(CC)Cc1ccccc1`, in that order: 4.07 µM, more than 1000 µM and more than 50%.
On to `CCN(CC)C(=O)CSC(=S)N(CC)CC` [(DIETHYLCARBAMOYL)METHYLENE DIETHYLCARBAMODITHIOATE], for which the IC50 at Monoglyceride lipase was 631 µM; in assay [2], more than 1000 µM. The inhibition in assay [1] is more than 50%.
For `CCN(CC)C(=S)SSC(=S)N(CC)CC`, in that order: 1.26 µM, 363 µM and more than 50%.
For `S=C(SSC(=S)N1CCc2ccccc2C1)N1CCc2ccccc2C1`, in that order: 0.347 µM, more than 1000 µM and more than 50%.
On to `CN(C)C(=S)SSC(=S)N(C)C` [THIRAM], for which the Selectivity ratio in the assay filed under Homo sapiens turned out to be 45. The IC50 against Monoglyceride lipase is 0.977 µM; in assay [2], 44.7 µM. For the same compound, in assay [1], the inhibition is more than 50%.
With `CCCCC/C=C\C/C=C\C/C=C\C/C=C\CCCCN1C(=O)CCC1=O`, the Selectivity ratio in the assay listed under Homo sapiens was 1.95. Further, the IC50 against Monoglyceride lipase is 1.12 µM; in assay [2] it was 2.19 µM.
For the compound `CCCCC/C=C\C/C=C\C/C=C\C/C=C\CCCC(=O)C(F)(F)F` [ARACHIDONYL TRIFLUOROMETHYLKETONE], in the assay filed under Homo sapiens, the Selectivity ratio worked out at 0.002. In addition, the IC50 on Monoglyceride lipase is 6.46 µM; in assay [2], 0.0123 µM.
With `S=C(SCSC(=S)N1CCOCC1)N1CCOCC1`, the half-maximal inhibitory concentration (IC50) at Monoglyceride lipase is 102 µM; in assay [2] it was more than 1000 µM. This compound also returned an inhibition in assay [1] of more than 50%.
For `S=C(SSC(=S)N1CCCCCC1)N1CCCCCC1`, in that order: 0.813 µM, more than 1000 µM and more than 50%.

Values taken from ChEMBL document CHEMBL1154683, “Bis(dialkylaminethiocarbonyl)disulfides as potent and selective monoglyceride lipase inhibitors” (J Med Chem, 2009).
